High-throughput results: PubChem BioAssay, several laboratories
Plk1 PBD FP: Plk1 (human) PBD binding inhibition | 0.13% of 97,000 active | Plk1 PBD phosphopeptide binding, fluorescence polarization | inhibition, %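 (tested at about 20 µM)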; in the data active = inhibition above about 34%, passing the limit was not always enough
HIV Rev-RRE inh: inhibitors of HIV-1 Rev-RRE RNA interaction; Rev peptide-RRE RNA binding, FRET; inhibition, % at 8 µM; 0.79% of 97,000 active; AID 704;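 active = inhibition above the screen-wide mean plus 3 SD, cut at about 35% in these data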;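 also: 0% = median DMSO wells and 100% = median Neomycin B control wells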
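Test system: Cy5-tagged RRE RNA duplex with fluorescein-tagged Rev peptide; Probe or stimulus: labelled Rev peptide; Schedule: 5 min preincubation and 15 min binding, 25 °C; Signal: FRET fluorescence readout; Evaluation: % inhibition from 671/540 nm acceptor-to-donor ratio, scaled between controls; Control set: DMSO and neomycin B.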
F-actin modifier: cytoskeleton assembly modification. HUVEC TNFa F-actin phalloidin imaging, high content. inhibition, % at 2 µM. 0.18% of 91,000 active;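 active = inhibition above the batch mean plus 3 SD and confirmed as a hit by visual image inspection, cut at about 30% in these data, passing the limit was not always enough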
FAK inh: FAK (human) kinase inhibition. inhibition, %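 (tested at 7 µM)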. 0.84% of 97,000 active. Q05397. biochemical FAK kinase activity assay. AID 727; in the data active = inhibition above about 19%;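 also: 0% = DMSO and 100% = reference compound high control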
Target sequence (Q05397 whole entry, looked up): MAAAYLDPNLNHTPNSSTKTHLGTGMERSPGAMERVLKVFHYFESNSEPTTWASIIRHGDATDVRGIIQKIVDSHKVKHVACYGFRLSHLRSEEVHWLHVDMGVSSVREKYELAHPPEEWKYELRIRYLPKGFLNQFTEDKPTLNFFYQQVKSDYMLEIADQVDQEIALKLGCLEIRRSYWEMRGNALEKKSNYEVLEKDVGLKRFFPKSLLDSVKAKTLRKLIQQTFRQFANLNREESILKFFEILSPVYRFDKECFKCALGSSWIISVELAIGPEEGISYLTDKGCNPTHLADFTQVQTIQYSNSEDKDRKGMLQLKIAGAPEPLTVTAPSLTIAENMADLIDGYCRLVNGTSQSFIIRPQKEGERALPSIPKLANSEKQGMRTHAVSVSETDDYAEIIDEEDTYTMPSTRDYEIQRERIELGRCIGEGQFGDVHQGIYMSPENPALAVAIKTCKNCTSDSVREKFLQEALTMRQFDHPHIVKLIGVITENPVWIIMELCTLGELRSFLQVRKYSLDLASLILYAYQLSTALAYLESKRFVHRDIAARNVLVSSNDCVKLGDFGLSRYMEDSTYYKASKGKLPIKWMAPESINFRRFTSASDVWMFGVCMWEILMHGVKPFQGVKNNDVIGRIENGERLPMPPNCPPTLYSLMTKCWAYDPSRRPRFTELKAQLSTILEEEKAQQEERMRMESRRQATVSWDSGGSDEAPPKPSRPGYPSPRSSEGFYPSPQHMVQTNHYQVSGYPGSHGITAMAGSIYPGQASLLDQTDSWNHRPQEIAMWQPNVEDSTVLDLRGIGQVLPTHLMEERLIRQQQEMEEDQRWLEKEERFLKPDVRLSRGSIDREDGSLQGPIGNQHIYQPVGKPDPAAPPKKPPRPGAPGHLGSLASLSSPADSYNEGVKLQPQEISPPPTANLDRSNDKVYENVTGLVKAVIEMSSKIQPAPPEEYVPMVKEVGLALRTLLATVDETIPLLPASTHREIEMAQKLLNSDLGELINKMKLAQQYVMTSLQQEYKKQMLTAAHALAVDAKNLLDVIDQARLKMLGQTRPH
E-sel TNF inh: blocks E-selectin expression induced by TNF alpha | HUVEC TNFa-induced E-selectin immunofluorescence, high content | inhibition, % at 2 µM | 0.71% of 120,000 active | AID 1246;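 active = inhibition above the batch mean plus 3 SD, and confirmed as a hit on visual image review, cut at about 43% in these data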;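 also: 0% = TNF-stimulated DMSO wells and 100% = unstimulated control wells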
PLK1 kinase inh: blocks human PLK1 kinase activity | P53350 | recombinant PLK1 kinase, TR-FRET peptide phosphorylation | inhibition, % at 10 µM | 0.53% of 97,000 active | AID 619;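 active = inhibition of 50% or more in the single-concentration screen; inactive = inhibition below 50%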;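 also: 0% = DMSO max control and 100% = H-89 dihydrochloride min control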
* marks the source's active call; other numbers are inactive results; · = no result shown; [ ] = dose if it differs, or a comment. Rows were chosen to be rich in hits. Some 2.2% of all compounds tested hit in one or more screens of this group.

SMILES	Plk1 PBD FP	HIV Rev-RRE inh	F-actin modifier	FAK inh	E-sel TNF inh	PLK1 kinase inh
CCN(CC)S(=O)(=O)N1CCC(C(=O)NC2CCCC2)CC1	-11	1	2	-3	0	-8
Cc1c(-n2cc(C(=O)c3cc(Cl)ccc3O)cc(C#N)c2=O)c(=O)n(-c2ccccc2)n1C	-107	83*[fluorescence artefact?]	-1	-1	-44	-7
CN(c1ccccc1)S(=O)(=O)c1ccc(NC(=S)Nc2ccccc2)cc1	12	5	6	-3	87*	-9
CCOC(=O)Cc1csc(NC(=O)c2cccc(N3C(=O)CCC3=O)c2)n1	-3	4	-27	0	58	-9
Oc1oc(-c2ccccc2)nc1C=Nc1ccccc1	-14	3	14	5	-16	-13
O=c1c2nnn(-c3ccc(Br)cc3)c2ncn1Cc1ccccn1	·	·	·	·	-17	·
O=[N+]([O-])/C=C/c1c(OCc2ccccc2)ccc2ccccc12	-16	22	·	0	8	-5
O=Cc1cccn1Cc1ccccc1[N+](=O)[O-]	·	·	·	·	51	·
O=C(CSc1nnc(SCc2ccc(Cl)cc2)s1)N/N=C/c1c(Cl)cccc1Cl	·	·	·	·	15	·
Cc1ccc(NC2=C(N3CCCCC3)C(=O)c3ccccc3C2=O)cc1	28	2	-8	15	-13	-12
CC1CCN(c2ccccc2N)CC1	2	9	24	-3	-59	-10
CN1CCc2nc(SCc3ccc(Cl)cc3)c(C#N)c(-c3cccs3)c2C1	26	40*	-3	7	-28	-6
COc1ccccc1OCCn1cc(C(=O)c2ccco2)c2ccccc21	-7	14	72*	-1	65*	1
Cn1c(CSCc2ccccc2Cl)nnc1SCC(=O)Nc1nccs1	-21	9	-5	5	1	65*
Cc1ccccc1C(=O)O/N=C(\N)c1cccc([N+](=O)[O-])c1	0	4	4	8	-62	-8
COc1cccc(C2=CC(c3ccc(C)cc3)n3ncnc3N2)c1 (stereo unspecified)	4	49*	2	5	2	-10
CC(C)Sc1nnc(-c2c[nH]c3ccccc23)n1C	-2	2	·	-6	·	64*
COC(CNC(=O)c1cc(-c2ccncc2)nc2ccc(S(=O)(=O)N3CCOCC3)cc12)OC	·	·	·	·	-4	·
CCc1nc(SCC(=O)Nc2sc(C)c(C)c2C(=O)OC)c2ccccc2n1	-38	1	6	15	·	-10
COc1ccc(C(=O)N/N=C/C2CC=CCC2)cc1OC (stereo unspecified)	·	·	·	·	-1	·
Cc1c2cc(O)c(=O)cc-2oc2cc(O)c(O)cc12	130*	140*[fluorescence artefact?]	-6	12	4	36
CC(C)=C1SC(N2CCN(c3ccc(C)cc3)CC2)=NC1=O	-6	6	-4	1	63*	-11
Cc1ccc(C(=O)/C=C/c2ccc3c(c2)OCO3)o1	-33	1	-1	4	31	64*
COc1ccccc1C(=O)NCCN1CCN(C(=O)c2ccccc2OC)CC1	6	5	18	-8	100*	-2
CC(C)CCn1c(N2CCc3ccccc3C2)nc2c1c(=O)[nH]c(=O)n2C	·	·	·	·	-11	·
SMILES	Plk1 PBD FP	HIV Rev-RRE inh	F-actin modifier	FAK inh	E-sel TNF inh	PLK1 kinase inh
CCCOc1ccc([N+](=O)[O-])cc1C1NC(=S)NC(c2ccccc2)=C1C(=O)OCC (stereo unspecified)	4	-6	-17	-5	70*	-15
O=C(N/N=C/c1ccc([N+](=O)[O-])s1)c1cccnc1	·	·	·	·	72*	·
CCOC(=O)c1cnc2ccc(C(=O)OC)cc2c1Nc1ccc(C(=O)O)cc1	·	·	·	·	4	·
CCC1(CC)N=C(c2ccccc2)C(=S)N1	·	·	·	·	-6	·
NC(=S)c1cc2ccc(O)cc2oc1=O	-44	22	0	8	-27	42
O=C(CSc1cn(CCNC(=O)c2ccccc2)c2ccccc12)NCc1ccco1	-4	2	·	3	·	67*
CC1(C)CC(=O)C(=C2SCCCS2)C(=O)C1	·	·	·	·	-8	·
CCOC(=O)c1c(C)c(C(=O)Nc2ccc3c(c2)OCCO3)c(C)n1C	·	·	·	·	96*	·
COc1cccc(-n2c(SC)nnc2-c2c[nH]c3ccccc23)c1	2	10	1	0	6	-11
CCOc1ccccc1C(=O)Nc1ccc(-c2nnc(-c3ccc(C)cc3)o2)cc1	-2	11	2	1	72*	-21
COC(=O)c1cscc1NC(C)=O	-9	10	30*	-1	9	-2
C=CCn1c(NCCO)nc2c1c(=O)n(C)c(=O)n2C	-3	56*	1	0	·	-18
O=C(CSc1nc2ccc(NC(=O)CSc3nnnn3-c3ccccc3)cc2s1)Nc1ccccc1	·	·	·	·	8	·
COc1ccc(-n2nc3c(c2NC(=O)c2cc(Br)ccc2Cl)CS(=O)C3)cc1 (stereo unspecified)	-12	1	-6	-2	83*	-20
Cn1c(=NC(=O)C2CC2)sc2cccc(F)c21	28	1	·	3	·	67*
CN(C)c1cccc(C(=O)Nc2ccc(N3CCOCC3)cc2)c1	-38	-1	32*	1	6	-9
O=C(C1CCCO1)N1CCN(c2c3c(nc4cc(-c5ccc(F)cc5)nn24)CCC3)CC1 (stereo unspecified)	-14	4	30	0	65*	-9
CCOc1ccc2nc(C)cc(Nc3cccc([N+](=O)[O-])c3)c2c1	·	·	·	·	-10	·
CCOC(=O)C1=C(C)NC2=C(C(=O)CC(c3cccs3)C2)C1c1cccs1 (stereo unspecified)	-5	10	-2	21*	-19	-11
Cc1nnc(N2C(=O)C(O)=C(C(=O)c3ccco3)C2c2ccc(C(C)C)cc2)s1 (stereo unspecified)	·	·	·	·	-10	·
Cc1sc2ncnc(OCC(=O)N3CCN(C(=O)c4ccco4)CC3)c2c1C	·	·	·	·	22	·
CC1(C)CC(=O)C2=C(C1)OC1=C(C(=O)CC(C)(C)C1)C2c1ccc(O)cc1O	-1	94*[fluorescence artefact?]	-16	-1	·	-17
CCc1cccc(CC)c1NC(=O)COC(=O)c1cccc(-c2ccc(OC(C)=O)cc2)c1	·	·	·	·	74*	·
Cn1c(-c2c(N)n(C3CCCC3)c3nc4ccccc4nc23)nc2ccccc21	-3	58*	·	-2	-10	-17
CCC(=O)Nc1nc2n(n1)C(c1ccc(OC)cc1)C=C(c1ccccc1)N2 (stereo unspecified)	4	45*	1	2	2	-15
